Measurements: ChEMBL document CHEMBL2424657, “Identification of the KDM2/7 histone lysine demethylase subfamily inhibitor and its antiproliferative activity” (J Med Chem, 2013)

Key:
[1] = Growth inhibition of human KYSE-150 cells after 48 hrs by MTT assay; format: functional; details: KYSE-150, 48 h
In short: (§1)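 Cells were seeded at 5000/well in RPMI 1640 with 10% FBS and allowed to attach overnight, then exposed for 48 h at 37 °C in 5% CO2. MTT was added for 3 h, and the dye was solubilized in HCl–2-propanol and read at 560 nm (reference 750 nm).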

[2] = system: HeLa; assay: Growth inhibition of human HeLa cells after 48 hrs by MTT assay; format: functional; in short: as §1
[3] = target: T1, Lysine-specific demethylase 2A (Homo sapiens, UniProt Q9Y2K7); assay: Inhibition of KDM2A (unknown origin)
T1 sequence (Q9Y2K7 whole entry): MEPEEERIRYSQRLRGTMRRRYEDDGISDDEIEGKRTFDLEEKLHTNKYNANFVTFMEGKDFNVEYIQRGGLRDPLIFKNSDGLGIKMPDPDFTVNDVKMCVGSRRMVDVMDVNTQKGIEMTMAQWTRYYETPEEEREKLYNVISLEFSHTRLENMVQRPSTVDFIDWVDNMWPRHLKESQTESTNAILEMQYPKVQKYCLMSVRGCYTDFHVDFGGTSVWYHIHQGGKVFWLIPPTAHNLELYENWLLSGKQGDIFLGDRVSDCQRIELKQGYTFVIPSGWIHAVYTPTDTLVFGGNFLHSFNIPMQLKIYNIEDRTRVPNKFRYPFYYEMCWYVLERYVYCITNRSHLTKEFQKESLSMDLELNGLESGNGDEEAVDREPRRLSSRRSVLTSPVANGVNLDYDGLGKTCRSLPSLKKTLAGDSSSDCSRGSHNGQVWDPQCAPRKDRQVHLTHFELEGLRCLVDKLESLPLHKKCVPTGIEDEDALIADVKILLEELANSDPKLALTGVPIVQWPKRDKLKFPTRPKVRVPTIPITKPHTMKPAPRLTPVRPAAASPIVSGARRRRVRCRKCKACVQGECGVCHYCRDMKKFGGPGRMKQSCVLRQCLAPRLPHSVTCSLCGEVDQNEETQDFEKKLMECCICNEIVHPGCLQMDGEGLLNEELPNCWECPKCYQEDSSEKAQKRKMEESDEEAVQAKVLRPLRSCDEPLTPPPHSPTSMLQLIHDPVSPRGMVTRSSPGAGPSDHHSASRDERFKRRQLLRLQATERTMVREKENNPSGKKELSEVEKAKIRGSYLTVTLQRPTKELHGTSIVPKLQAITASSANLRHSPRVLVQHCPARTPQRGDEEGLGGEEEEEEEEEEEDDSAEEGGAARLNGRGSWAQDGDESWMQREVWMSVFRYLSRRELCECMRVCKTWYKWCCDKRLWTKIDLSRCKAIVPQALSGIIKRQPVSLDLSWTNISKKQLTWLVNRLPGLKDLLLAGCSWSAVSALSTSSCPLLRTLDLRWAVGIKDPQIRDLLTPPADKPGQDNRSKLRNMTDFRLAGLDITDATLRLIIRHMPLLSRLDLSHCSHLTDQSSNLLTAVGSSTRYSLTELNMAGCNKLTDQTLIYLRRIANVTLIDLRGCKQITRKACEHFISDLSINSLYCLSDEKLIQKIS

[4] = target: Lysine-specific demethylase 5A (Homo sapiens, UniProt P29375); assay: Inhibition of KDM5A (unknown origin) using H3K4me3 peptide and 2-oxoglutarate as substrate after 1 hr by FDH-coupled assay
In short: (§2)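 Run as the FDH-coupled KDM4C format, with compounds in DMSO and activity relative to a DMSO control. KDM4A was used at 0.37 mg/mL final with H3K9me3 peptide. KDM5A was used at 0.64 mg/mL final with H3K4me3 peptide. Values are means of two experiments.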

[5] = target: T2, Lysine-specific demethylase 4A (Homo sapiens, UniProt O75164); assay: Inhibition of KDM4A (unknown origin) using H3K9me3 peptide and 2-oxoglutarate as substrate after 1 hr by FDH-coupled assay; in short: as §2
T2 sequence (O75164 whole entry): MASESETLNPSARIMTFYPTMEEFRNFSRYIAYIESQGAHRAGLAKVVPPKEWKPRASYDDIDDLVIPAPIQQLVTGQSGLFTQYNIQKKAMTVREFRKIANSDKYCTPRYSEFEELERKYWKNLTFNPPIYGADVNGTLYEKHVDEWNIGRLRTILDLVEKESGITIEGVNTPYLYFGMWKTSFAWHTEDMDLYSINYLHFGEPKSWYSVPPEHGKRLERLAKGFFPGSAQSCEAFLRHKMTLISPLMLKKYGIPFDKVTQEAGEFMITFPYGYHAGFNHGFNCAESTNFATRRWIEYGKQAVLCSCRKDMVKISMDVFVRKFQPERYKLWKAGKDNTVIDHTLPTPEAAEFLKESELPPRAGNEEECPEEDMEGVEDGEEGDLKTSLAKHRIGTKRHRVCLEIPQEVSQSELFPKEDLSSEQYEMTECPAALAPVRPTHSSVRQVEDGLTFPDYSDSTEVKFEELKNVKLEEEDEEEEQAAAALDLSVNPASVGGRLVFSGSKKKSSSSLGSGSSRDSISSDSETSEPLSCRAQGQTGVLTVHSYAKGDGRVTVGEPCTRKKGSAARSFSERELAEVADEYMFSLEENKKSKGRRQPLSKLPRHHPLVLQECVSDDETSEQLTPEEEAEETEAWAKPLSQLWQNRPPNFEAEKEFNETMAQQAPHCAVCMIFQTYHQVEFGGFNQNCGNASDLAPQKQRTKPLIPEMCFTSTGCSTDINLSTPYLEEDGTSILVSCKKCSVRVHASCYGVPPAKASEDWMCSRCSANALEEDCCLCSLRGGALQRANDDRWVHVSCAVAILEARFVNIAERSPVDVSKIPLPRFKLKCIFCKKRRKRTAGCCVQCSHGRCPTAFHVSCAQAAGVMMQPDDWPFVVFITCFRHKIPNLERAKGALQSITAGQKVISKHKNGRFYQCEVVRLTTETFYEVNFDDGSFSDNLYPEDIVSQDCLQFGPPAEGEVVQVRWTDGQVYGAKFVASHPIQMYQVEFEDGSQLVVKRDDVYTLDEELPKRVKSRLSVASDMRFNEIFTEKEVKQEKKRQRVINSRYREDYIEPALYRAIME

[6] = target: Histone lysine demethylase PHF8 (Homo sapiens, UniProt Q9UPP1); assay: Inhibition of KDM7B (unknown origin) using H3K4me3K9me2 and 2-oxoglutarate as substrate after 1 hr by matrix-assisted laser desorption ionization time of flight mass spectrometry
In short: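 Enzyme (0.5 mg/mL) was reacted with 5 μM H3K4me3K9me2 peptide, 0.5 mM 2-oxoglutarate, 20 μM Fe(II), 20 μM ZnCl2, 0.5 mM ascorbate, 150 mM KCl, glutathione and DTT in 10 mM Tris-HCl pH 8.0 for 1 h at 37 °C. Inhibition was calculated from the remaining H3K9me2, and IC50 was taken as the concentration halving H3K9me2 removal. Values are means of two experiments.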

Lysine-specific demethylase 5A, sequence (P29375 whole entry): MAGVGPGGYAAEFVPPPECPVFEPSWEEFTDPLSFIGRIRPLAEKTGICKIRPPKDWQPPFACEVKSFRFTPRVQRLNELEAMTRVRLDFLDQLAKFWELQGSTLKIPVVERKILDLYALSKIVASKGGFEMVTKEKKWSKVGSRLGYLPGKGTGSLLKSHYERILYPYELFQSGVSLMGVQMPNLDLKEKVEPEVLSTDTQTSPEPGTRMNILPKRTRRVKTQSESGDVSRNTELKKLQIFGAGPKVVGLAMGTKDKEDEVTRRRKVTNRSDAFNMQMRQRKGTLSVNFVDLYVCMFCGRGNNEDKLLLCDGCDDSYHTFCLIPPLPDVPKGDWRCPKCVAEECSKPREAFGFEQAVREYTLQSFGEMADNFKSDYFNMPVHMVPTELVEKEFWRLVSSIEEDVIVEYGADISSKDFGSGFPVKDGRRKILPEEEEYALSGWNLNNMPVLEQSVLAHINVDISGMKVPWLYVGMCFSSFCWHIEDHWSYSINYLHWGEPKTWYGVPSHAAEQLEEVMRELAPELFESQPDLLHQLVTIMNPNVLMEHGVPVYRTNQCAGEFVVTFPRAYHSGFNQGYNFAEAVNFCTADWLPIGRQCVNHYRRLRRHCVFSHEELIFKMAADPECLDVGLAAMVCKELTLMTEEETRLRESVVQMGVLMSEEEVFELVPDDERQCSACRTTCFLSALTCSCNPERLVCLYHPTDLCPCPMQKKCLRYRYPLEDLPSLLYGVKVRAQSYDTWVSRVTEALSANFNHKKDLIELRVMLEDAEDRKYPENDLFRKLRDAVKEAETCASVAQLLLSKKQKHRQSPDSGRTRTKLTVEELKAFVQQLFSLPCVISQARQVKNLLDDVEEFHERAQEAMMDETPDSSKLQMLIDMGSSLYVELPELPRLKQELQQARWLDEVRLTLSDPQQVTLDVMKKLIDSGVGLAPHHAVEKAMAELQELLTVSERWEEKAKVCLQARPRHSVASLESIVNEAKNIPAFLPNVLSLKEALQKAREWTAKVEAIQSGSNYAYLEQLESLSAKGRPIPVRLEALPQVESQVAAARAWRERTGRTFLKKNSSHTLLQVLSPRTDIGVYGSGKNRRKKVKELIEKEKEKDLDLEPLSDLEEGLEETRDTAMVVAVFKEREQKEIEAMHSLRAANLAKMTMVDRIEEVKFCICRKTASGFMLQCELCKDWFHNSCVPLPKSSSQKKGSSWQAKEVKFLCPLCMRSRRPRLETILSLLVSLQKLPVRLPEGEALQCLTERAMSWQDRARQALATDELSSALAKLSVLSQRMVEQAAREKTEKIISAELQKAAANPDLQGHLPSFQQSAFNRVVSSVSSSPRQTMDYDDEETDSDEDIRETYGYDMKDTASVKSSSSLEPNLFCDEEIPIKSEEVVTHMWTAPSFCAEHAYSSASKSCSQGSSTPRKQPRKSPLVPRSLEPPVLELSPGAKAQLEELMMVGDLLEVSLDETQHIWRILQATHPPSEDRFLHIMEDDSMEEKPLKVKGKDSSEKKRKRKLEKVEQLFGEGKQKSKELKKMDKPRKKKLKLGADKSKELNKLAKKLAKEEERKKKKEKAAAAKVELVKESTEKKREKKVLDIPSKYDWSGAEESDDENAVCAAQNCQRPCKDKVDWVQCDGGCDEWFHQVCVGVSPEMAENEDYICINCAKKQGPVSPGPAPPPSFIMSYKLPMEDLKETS
Histone lysine demethylase PHF8, sequence (Q9UPP1 whole entry): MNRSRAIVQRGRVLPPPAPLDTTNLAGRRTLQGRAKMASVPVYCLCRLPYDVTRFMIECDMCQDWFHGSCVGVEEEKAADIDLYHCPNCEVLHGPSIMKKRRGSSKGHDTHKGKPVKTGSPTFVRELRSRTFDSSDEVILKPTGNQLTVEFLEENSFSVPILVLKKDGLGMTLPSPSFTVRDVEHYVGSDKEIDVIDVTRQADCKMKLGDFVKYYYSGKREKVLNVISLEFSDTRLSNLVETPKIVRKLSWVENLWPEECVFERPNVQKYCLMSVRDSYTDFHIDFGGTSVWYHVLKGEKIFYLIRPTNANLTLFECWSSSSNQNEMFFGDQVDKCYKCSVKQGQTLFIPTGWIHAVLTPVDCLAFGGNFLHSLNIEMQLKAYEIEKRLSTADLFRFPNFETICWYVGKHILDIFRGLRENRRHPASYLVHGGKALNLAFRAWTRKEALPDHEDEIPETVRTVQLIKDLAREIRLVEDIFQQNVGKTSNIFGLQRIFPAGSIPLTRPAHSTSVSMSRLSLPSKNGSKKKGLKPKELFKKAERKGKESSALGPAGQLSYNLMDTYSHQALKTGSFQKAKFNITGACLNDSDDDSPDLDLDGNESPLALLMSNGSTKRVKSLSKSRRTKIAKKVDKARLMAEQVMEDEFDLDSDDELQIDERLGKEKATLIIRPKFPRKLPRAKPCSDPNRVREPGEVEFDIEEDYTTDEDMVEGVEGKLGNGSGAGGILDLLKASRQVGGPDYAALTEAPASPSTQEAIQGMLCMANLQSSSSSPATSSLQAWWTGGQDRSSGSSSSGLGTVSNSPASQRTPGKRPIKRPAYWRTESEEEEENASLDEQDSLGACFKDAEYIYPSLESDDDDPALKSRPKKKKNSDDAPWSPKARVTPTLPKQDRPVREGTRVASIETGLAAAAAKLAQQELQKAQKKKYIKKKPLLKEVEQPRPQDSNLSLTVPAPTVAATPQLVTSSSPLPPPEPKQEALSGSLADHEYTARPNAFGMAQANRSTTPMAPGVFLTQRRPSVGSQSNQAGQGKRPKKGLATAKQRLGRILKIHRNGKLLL

CN(C)CCCCCCCCC(=O)N(O)CCC(=O)O
GI50 [1]: > 470 µM
GI50 [2]: > 470 µM
IC50 [3]: 0.2 µM
IC50 [4]: 13 µM
IC50 [5]: 800 nM
IC50 [6]: 19 µM

O=C(O)CCN(O)C(=O)CCCCCCCCC1CC1
GI50 [1]: 16 µM
GI50 [2]: 40 µM
IC50 [3]: 6.8 µM
IC50 [4]: 55 µM
IC50 [5]: > 120000 nM
IC50 [6]: 1.2 µM
